This note sets out measurements from ChEMBL document CHEMBL2203117, “Synthesis and biological activities of N-(3-carboxylpropyl)-5-amino-2-hydroxy-3-tridecyl-1,4-benzoquinone and analogues” (2012).

Calls of active or inactive are those of the source. No cut-off for these calls is given here.

For test [1], the system named is GM15850. The test can be described thus: Protection against DEM-induced loss of mitochondrial membrane potential in human GM15850 cells at 5 uM after 16 hrs using TMRM/JC-1 staining by flow cytometry analysis relative to control. The test is classed as functional. In a few lines:
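FRDA lymphocytes were pretreated with compound for 16 h, then given 5 mM DEM for 140 min. Cells were washed twice with PBS and stained with 250 nM TMRM in PBS-glucose for 15 min at 37 °C in the dark. Flow cytometry read the FL2-H channel (488 nm excitation), 10 000 events, with FCCP as the depolarized control. Result is the % of cells with intact Δψm (top right quadrant). Mean ± SEM of three experiments in duplicate.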

The subject of test [2] is CCRF-CEM. Nature of the test: Antioxidant activity in human CEM cells assessed as inhibition of glutathione depletion-induced ROS production at 5 uM after 16 hrs using DCFH-DA staining by flow cytometry analysis. The test is classed as functional, cell-based. In a few lines: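 CEM leukemia lymphocytes (5 × 10⁵ cells in 1 mL) were given compound for 16 h at 37 °C in 5% CO2. They were then exposed to 5 mM diethyl maleate for 40 min to deplete GSH. After a PBS wash they were stained with 10 μM DCFH-DA in PBS with 20 mM glucose for 20 min at 37 °C in the dark. DCF fluorescence was read by flow cytometry (488 nm excitation, FL1-H), 10 000 events. Mean ± SEM of two experiments, each in duplicate.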
In general terms: A flow cytometer gives signals particle by particle.

The test system of test [3] is GM15850. The test can be described thus: Antioxidant activity in human GM15850 cells assessed as inhibition of glutathione depletion-induced ROS production at 5 uM after 16 hrs using DCFH-DA staining by flow cytometry analysis. The test is classed as functional, cell-based. In short, it runs like this:
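FRDA lymphocytes (5 × 10⁵ cells in 1 mL) were pretreated with compound for 16 h at 37 °C in 5% CO2. GSH was then depleted with 5 mM diethyl maleate for 80 min. Cells were washed and loaded with 10 μM DCFH-DA in PBS with 20 mM glucose for 20 min at 37 °C in the dark. DCF was measured by flow cytometry (488 nm, FL1-H), 10 000 events. Two experiments in duplicate, mean ± SEM.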

Test [4] is described as follows: Antioxidant activity in human GM15850 cells assessed as inhibition of glutathione depletion-induced lipid peroxidation at 10 uM after 16 hrs using C11-BODIPY581/591 by FACS analysis relative to control. On the set-up: scale not given: the % may be the effect or the level left. The test is classed as functional. In a few lines:
(§1)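 FRDA lymphocytes at 5 × 10⁵ cells/mL received compound (5 or 10 μM final) for 16 h at 37 °C. Cells were loaded with 1 μM C11-BODIPY581/591 in phenol red-free RPMI for 30 min in the dark, then stressed with 5 mM DEM for 2 h. After washing, green (oxidized) fluorescence was read by FACS, 10 000 events. Scavenging % = [(100 − % mean)/(100 − % mean of untreated control)] × 100. Duplicates, three independent experiments.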

Test [5] can be described thus: Antioxidant activity in human GM15850 cells assessed as inhibition of glutathione depletion-induced lipid peroxidation at 5 uM after 16 hrs using C11-BODIPY581/591 by FACS analysis relative to control. The test is classed as functional. On the set-up: scale not given: the % may be the effect or the level left. In short, it runs like this:
as §1

Test [6] deals with GM15850. Nature of the test: Cytoprotective activity in human GM15850 cells assessed as glutathione depletion-induced reduction of cell viability at 5 uM after 17 hrs by trypan blue exclusion assay relative to control. The test is classed as functional. In a few lines: (§2)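 FRDA lymphocytes were grown in RPMI 1640 with 15% fetal calf serum and 2 mM glutamine. Cells seeded at 5 × 10⁵ cells/mL were preincubated with compound for 17 h at 37 °C, then given 5 mM DEM for a further 6 h. Viability was scored by 0.4% trypan blue exclusion on a hemacytometer, counting at least 500 cells per group. Values are % of the untreated control (100%). Mean ± SEM, n = 3.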

Test [7] has as its system GM15850. Nature of the test: Cytoprotective activity in human GM15850 cells assessed as glutathione depletion-induced reduction of cell viability at 0.125 uM after 17 hrs by trypan blue exclusion assay relative to control. The test is classed as functional. In a few lines:
as §2

Test [8] concerns GM15850. Nature of the test: Cytoprotective activity in human GM15850 cells assessed as glutathione depletion-induced reduction of cell viability at 0.25 uM after 17 hrs by trypan blue exclusion assay relative to control. The test is classed as functional. In a few lines: as §2
Test [9] concerns GM15850. Nature of the test: Cytoprotective activity in human GM15850 cells assessed as glutathione depletion-induced reduction of cell viability at 2.5 uM after 17 hrs by trypan blue exclusion assay relative to control. The test is classed as functional. In short, it runs like this: as §2

Regarding `CCCCCCCCCCCCCC1=C(O)C(=O)C=C(NCCCC(=O)O)C1=O`, the Activity was found to be 27% in test [1], 24% in test [4], 8% in test [5] and 36% in test [6]. The result in test [2] and in test [3] was Active.
For the compound `CCCCCCCCCCCCCC1=C(O)C(=O)C=C(NCCCC(=O)OC(C)(C)C)C1=O`, the Activity is 40% in test [1], 37% in test [4], 26% in test [5] and 50% in [6]. Moreover, the outcome in [2] and in [3] was Active.
As for `CCCCCCCCCCCCCC1=C(OC)C(=O)C=C(NCCCC(=O)O)C1=O`, the Activity stood at 60% in test [1], 51% in test [4], 41% in test [5] and 74% in test [6]. The outcome in test [2] and in test [3] was Active.
`CCCCCCCCCCCCCC1=C(OC)C(=O)C=C(NCCCC(=O)OC(C)(C)C)C1=O`: the Activity in [1] came out at 85%; in test [4], 86%; in test [5] it was 72%; in test [7], 48%; in test [8], 58%; in [9], 84%. The Activity in [6] is given as 93%. Further, the outcome in test [2] and in test [3] was Active.
